Data on one molecule can be found in ChEMBL document CHEMBL1671691 (Antimicrob Agents Chemother, 2010).

What is called EC50 is the concentration that produces a half-maximal response.

In test [1] the test system is Influenza A virus. Description: Antiviral activity against adamantane-, zanamivir-susceptible oseltamivir-resistant Influenza A virus (A/North Carolina/02/ 2009(H1N1)) harboring M2 S31N mutant infected in MDCK cells assessed as inhibition of viral replication after 3 days by microscopic analysis using crystal violet stain. The class given is functional, organism-based. In a few lines: (§1)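 Confluent MDCK-ATCC monolayers infected with virus diluted to give 15–45 plaques/well. Adsorption 1 h at 37°C without drug, then washed. Overlaid with 0.8% agarose in MEM containing drug plus TPCK-trypsin: 3 μg/ml for seasonal viruses, 2 μg/ml for 2009 A(H1N1). Incubated 3 days at 37°C, 5% CO2. Ethanol-fixed, crystal violet-stained, plaques counted. EC50 by curve fit; duplicates on three occasions, mean ± SD.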

Test [2] relates to Influenza A virus. Description: Antiviral activity against adamantane-, zanamivir-susceptible oseltamivir-resistant Influenza A virus (A/New Jersey/15/2007(H1N1)) harboring neuraminidase H274Y mutant infected in MDCK cells assessed as inhibition of viral replication after 3 days by microscopic analysis using crystal violet stain. It counts as functional, organism-based. In a few lines:
as §1

For test [3], the system named is Influenza A virus. Put plainly: Antiviral activity against adamantane-resistant zanamivir-,oseltamivir-susceptible Influenza A virus (A/pdm/California/04/2009 (H1N1)) harboring M2 V28I, S31N mutant infected in MDCK cells assessed as inhibition of viral replication after 3 days by microscopic analysis using crystal violet stain. It counts as functional, organism-based, A/California/04/2009(H1N1). In a few lines: (§2)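 Plaque reduction on confluent MDCK-ATCC monolayers: pretitrated virus (15–45 plaques per well) adsorbed 1 h at 37°C without drug, then washed with PBS. Agarose overlay (0.8%, in MEM) with drug added, 3 days at 37°C. Cells fixed with 70% ethanol, stained with crystal violet, plaques counted. EC50 from curve fitting, averaged over three separate experiments in duplicate, ± SD.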

In test [4] the test system is Influenza A virus. Description: Antiviral activity against Influenza A virus (A/Washington/29/2009(H1N1)) harboring neuraminidase H275Y mutant infected in MDCK cells from ATCC assessed as log reduction in viral titer at 1.6 uM after 24 hrs by immunofluorescent assay. The class given is functional. In a few lines: (§3)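 Yield reduction in MDCK-ATCC or MDCK-Mill Hill cells infected at MOI ∼0.01. Adsorption 1 h at 4°C, washed, then DMEM with 2 μg/ml TPCK-trypsin and drug. At 24 h, supernatants were titrated by immunofluorescent focus assay on MDCK cells with anti-NP monoclonals and FITC secondary. Titres as log10 FFU per 100 μl; detection limit <10 FFU. Quadruplicate, mean ± SD.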

Test [5] deals with Influenza A virus. Put plainly: Antiviral activity against adamantane-, oseltamivir-, zanamivir-resistant Influenza A virus (A/Idaho/01/2009(H1N1)) harboring neuraminidase H274Y mutant infected in MDCK cells assessed as inhibition of viral replication after 3 days by microscopic analysis using crystal violet stain. It counts as functional, organism-based, Influenza A virus (A/Idaho/01/2008(H1N1)). In outline: as §1

The test system of test [6] is Influenza A virus. Put plainly: Antiviral activity against adamantane-resistant zanamivir-,oseltamivir-susceptible Influenza A virus (A/pdm/California/07/2009 (H1N1)) harboring M2 V28I, S31N mutant infected in MDCK cells assessed as inhibition of viral replication after 3 days by microscopic analysis using crystal violet stain. It counts as functional, organism-based, A/California/07/2009(H1N1). In outline:
as §2

For test [7], the system named is Influenza A virus. Put plainly: Antiviral activity against adamantane-resistant zanamivir-,oseltamivir-susceptible Influenza A virus (A/pdm/California/04/2009(H1N1)) harboring M2 V28I, S31N mutant infected in MDCK cells assessed as determination of viral titer in cell culture at 128 uM after 24 hrs by immunofluorescence assay. The class given is functional, organism-based. The settings on record: A/California/04/2009(H1N1).

For test [8], the system named is Influenza A virus. Put plainly: Antiviral activity against adamantane-resistant zanamivir-,oseltamivir-susceptible Influenza A virus (A/Massachusetts/03/2009(H3N2)) harboring M2 S31N mutant infected in MDCK cells assessed as inhibition of viral replication after 3 days by microscopic analysis using crystal violet stain. The class given is functional, organism-based. In outline: as §1

Test [9] deals with Influenza A virus. Description: Antiviral activity against Influenza A virus (A/Washington/29/2009(H1N1)) harboring neuraminidase H275Y mutant infected in MDCK cells from Mill Hill assessed as log reduction in viral titer at 1.6 uM after 24 hrs by immunofluorescent assay. It counts as functional. In outline:
as §3

Test [10] has as its system Influenza B virus. Description: Antiviral activity against oseltamivir-susceptible zanamivir-, adamantane-resistant Influenza B virus B/Memphis/20/1996 harboring neuraminidase R152K mutant infected in MDCK cells assessed as inhibition of viral replication after 3 days by microscopic analysis using crystal violet stain. The class given is functional, cell-based, B/Memphis/20/96.

In test [11] the test system is Influenza B virus. Description: microbe, parasite or virus in culture. The settings on record: B/New York/22/2008, MDCK, 72 h.
Test [12] relates to Influenza A virus. Description: Antiviral activity against Influenza A virus (A/Illinois/10/2009(H1N1)) harboring neuraminidase H275Y mutant infected in MDCK cells from ATCC assessed as log reduction in viral titer at 1.6 uM after 24 hrs by immunofluorescent assay. It counts as functional. In a few lines: as §3
Test [13] concerns Influenza A virus. Put plainly: Antiviral activity against oseltamivir-susceptible zanamivir-, adamantane-resistant Influenza A virus (A/Wuhan/395/1995-like (H3N2)) harboring neuraminidase E119V mutant infected in MDCK cells assessed as inhibition of viral replication after 3 days by microscopic analysis using crystal violet stain. It counts as functional, organism-based.
Test [14] has as its system Influenza B virus. Put plainly: microbe, parasite or virus in culture. The settings on record: (B/Rochester/01/2001), MDCK, 72 h.
Test [15] has as its system Influenza A virus. Put plainly: Antiviral activity against Influenza A virus (A/Illinois/10/2009(H1N1)) harboring neuraminidase H275Y mutant infected in MDCK cells from Mill Hill assessed as log reduction in viral titer at 1.6 uM after 24 hrs by immunofluorescent assay. The class given is functional. In a few lines:
as §3

Test [16] has as its system Influenza B virus. Put plainly: Antiviral activity against oseltamivir-susceptible zanamivir-, adamantane-resistant Influenza B virus (B/Rochester/01/2001) harboring neuraminidase D198N mutant infected in MDCK cells assessed as inhibition of viral replication after 3 days by microscopic analysis using crystal violet stain. The class given is functional, organism-based.

In test [17] the test system is Influenza A virus. Put plainly: Antiviral activity against adamantane-resistant zanamivir-,oseltamivir-susceptible Influenza A virus (A/pdm/New York/18/2009 (H1N1)) harboring M2 V28I, S31N mutant infected in MDCK cells assessed as inhibition of viral replication after 3 days by microscopic analysis using crystal violet stain. It counts as functional, organism-based, Influenza A virus (A/New York/18/2009(H1N1)). In outline: as §2

Test [18] has as its system Influenza A virus. Description: Antiviral activity against adamantane-resistant zanamivir-,oseltamivir-susceptible Influenza A virus (A/New York/34/2008(H1N1)) harboring M2 L26I mutant infected in MDCK cells assessed as inhibition of viral replication after 3 days by microscopic analysis using crystal violet stain. It counts as functional, organism-based. In a few lines: as §1

Test [19] relates to Influenza A virus. Put plainly: Antiviral activity against Influenza A virus (A/Illinois/10/2009(H1N1)) harboring neuraminidase H275Y mutant infected in MDCK cells from ATCC assessed as inhibition of viral replication after 3 days by microscopic analysis using crystal violet stain. The class given is functional. In a few lines: as §1
The subject of test [20] is Influenza A virus. Description: Antiviral activity against Influenza A virus (A/Washington/29/2009(H1N1)) harboring neuraminidase H275Y mutant infected in MDCK cells from Mill Hill assessed as inhibition of viral replication after 3 days by microscopic analysis using crystal violet stain. It counts as functional.

Active and inactive are the calls of the source. The calls are words filed in the database; no cut-off is given here.

`NC(=O)c1nc(F)cnc1O` [FAVIPIRAVIR]: the EC50 was determined as 5.03 µM with Influenza A virus [1]; 4.9 µM with Influenza A virus [2]; 1970 nM in the test on Influenza A virus [3]; 2930 nM in the test on Influenza A virus [5]; 1400 nM in the test on Influenza A virus [6]; 4.2 µM in the test on Influenza A virus [8]. Also, the EC50 was determined as 570 nM with Influenza B virus [10]; 5.3 µM with Influenza B virus [11]; 5.41 µM in the test with Influenza A virus [13]; 1400 nM in the test on Influenza B virus [14]; 1720 nM in the test with Influenza B virus [16]; 890 nM in the test with Influenza A virus [17]. In the test on Influenza A virus [18], the EC50 stood at 190 nM. Besides, the log10FFU came out at 4.2 with Influenza A virus [4]; 5.4 in the test with Influenza A virus [9]; 4.9 in the test with Influenza A virus [12]; 4.5 in the test on Influenza A virus [15]; 4.21 with Influenza A virus [19]; 6.32 in the test with Influenza A virus [20]. The result in the test on Influenza A virus [7] was Active.
